# Experimental data pooled from the literature.
# Compare with care: the assays were run in different laboratories.
# Observed: metabolic stability
SMILES,test system,setting,half-life [min]
CC(=O)c1c(C)c2cnc(Nc3ccc(N4CCNCC4)cn3)nc2n(C2CCCC2)c1=O,"rat, liver microsomes","1 µM, pH 7.4",90.4
O=C1CC[C@H](N2Cc3cc(N4CCN(CC5CCN(c6ccc([C@@H]7c8ccc(O)cc8CC[C@@H]7c7ccccc7)cc6)CC5)CC4)ccc3C2=O)C(=O)N1,"Sprague-Dawley rat, hepatocytes",1 µM,83
O=c1ccc2ccc(O)cc2o1,"rat, liver microsomes",,2.42
CN(C)C(=O)c1cc2cnc(Nc3ccc(N4CCNCC4)cn3)nc2n1C1CCCC1,"rat, liver microsomes","1 µM, pH 7.4",49.8
O=c1ccc2ccc(O)cc2o1,"Sprague-Dawley rat, hepatocytes",1 µM,11.4
CCOc1ccc2ccc(=O)oc2c1,"male Sprague-Dawley rat, hepatocytes",1 µM,13.1
O=C(c1ccc(F)cc1)C1CCN(CCn2c(=O)[nH]c3ccccc3c2=O)CC1,"rat, liver microsomes",,17.8
CCN(CC)CCNC(=O)c1c(C)[nH]c(/C=C2\C(=O)Nc3ccc(F)cc32)c1C,"rat, liver microsomes",1 µM,77
